Consider two compounds from ChEMBL document CHEMBL4406821, “Novel dual inhibitors targeting CDK4 and VEGFR2 synergistically suppressed cancer progression and angiogenesis” (Eur J Med Chem, 2019).

The nature of series [1]: n-octanol/phosphate buffered saline partition coefficient, log D of the compound measured at pH 7.4 by shake flask method based HPLC analysis. Format: physicochemical.
Series [2] deals with HUVEC. Put plainly: Antiproliferative activity against HUVEC cells assessed as reduction in cell viability at 20 to 40 nM by CCK8 assay. Format: functional, cell-based. The conditions noted are these: Homo sapiens, TDE = time-dependent effect. The procedure, abridged:
(§1)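 HUVECs, 3×10³ cells/well, kept in 1640 medium with 10% FBS at 37°C and 5% CO₂. Cells were treated at 20 or 40 nM or vehicle, and viability was read by CCK-8 (absorbance 450 nm) at 0, 12, 24, 36, 48, 60 and 72 h. Five replicates per sample.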
For orientation: Formazan colour is commonly taken as a measure of viable cells.

Series [3] addresses Tau-tubulin kinase 2 (Homo sapiens) (UniProt Q6IQ55). In words: Inhibition of recombinant human TTBK2 (1 to331 residues) at 1 uM using casein as substrate incubated for 40 mins in presence of [gamma-33P]-ATP by scintillation counting method relative to control. The procedure, abridged:
(§2)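 Tested at a single 1 uM in an outsourced commercial kinase-profiling panel, read as percent inhibition. Each value is the mean of two independent experiments.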

In series [4] the target is Death-associated protein kinase 1 (Homo sapiens) (UniProt P53355). In words: Inhibition of recombinant human DAPK1 (1 to 296 residues) at 1 uM using KKLNRTLSFAEPG as substrate incubated for 40 mins in presence of [gamma-33P]-ATP by scintillation counting method relative to control. The procedure, abridged:
as §2

Series [5] addresses Platelet-derived growth factor receptor beta (Homo sapiens) (UniProt P09619). Put plainly: Inhibition of recombinant human PDGFRbeta (557 to end residues) at 1 uM using poly(Glu, Tyr) 4:1 as substrate incubated for 40 mins in presence of [gamma-33P]-ATP by scintillation counting method relative to control.
In series [6] the target is Serine/threonine-protein kinase 32C (Homo sapiens) (UniProt Q86UX6). Put plainly: Inhibition of recombinant human full length STK32C at 1 uM using casein as substrate incubated for 40 mins in presence of [gamma-33P]-ATP by scintillation counting method relative to control.
Serine/threonine-protein kinase 32C (Homo sapiens), sequence (Q86UX6 whole entry): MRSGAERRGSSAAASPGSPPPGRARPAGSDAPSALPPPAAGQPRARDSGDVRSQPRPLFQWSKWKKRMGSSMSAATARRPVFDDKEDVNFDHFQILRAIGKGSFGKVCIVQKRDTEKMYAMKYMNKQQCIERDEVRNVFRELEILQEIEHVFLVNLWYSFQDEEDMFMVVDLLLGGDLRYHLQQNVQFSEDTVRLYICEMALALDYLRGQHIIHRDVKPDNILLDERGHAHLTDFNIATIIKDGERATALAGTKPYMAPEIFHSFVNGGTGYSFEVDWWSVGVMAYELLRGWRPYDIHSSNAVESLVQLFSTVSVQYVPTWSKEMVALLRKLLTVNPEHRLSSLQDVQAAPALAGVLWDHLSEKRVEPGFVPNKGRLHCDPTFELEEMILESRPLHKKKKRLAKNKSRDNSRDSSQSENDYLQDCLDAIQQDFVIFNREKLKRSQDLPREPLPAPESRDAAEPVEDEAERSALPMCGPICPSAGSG
The target in series [7] is Aurora kinase B (Homo sapiens) (UniProt Q96GD4). In words: Inhibition of recombinant full length human Aurora-B at 1 uM using AKRRRLSSLRA as substrate incubated for 40 mins in presence of [gamma-33P]-ATP by scintillation counting method relative to control. A digest of the protocol:
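Kinase panel profiling at 1 μM performed by Eurofins KinaseProfiler; percent inhibition reported as mean of two independent experiments.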

Series [8] concerns HUVEC. In words: Antiproliferative activity against HUVEC cells assessed as reduction in cell viability measured upto 72 hrs by CCK8 assay. Format: functional, cell-based. Conditions: Homo sapiens. The procedure, abridged:
as §1

Series [9] deals with Mitogen-activated protein kinase kinase kinase 11 (Homo sapiens) (UniProt Q16584). In words: Inhibition of recombinant human MLK3 at 1 uM incubated for 40 mins in presence of [gamma-33P]-ATP by scintillation counting method relative to control.
In series [10] the target is Protein kinase C delta type (Homo sapiens) (UniProt Q05655). In words: Inhibition of recombinant human PKCdelta (2 to end residues) at 1 uM using ERMRPRKRQGSVRRRV as substrate incubated for 40 mins in presence of [gamma-33P]-ATP by scintillation counting method relative to control.
Protein kinase C delta type (Homo sapiens), sequence (Q05655 whole entry, looked up): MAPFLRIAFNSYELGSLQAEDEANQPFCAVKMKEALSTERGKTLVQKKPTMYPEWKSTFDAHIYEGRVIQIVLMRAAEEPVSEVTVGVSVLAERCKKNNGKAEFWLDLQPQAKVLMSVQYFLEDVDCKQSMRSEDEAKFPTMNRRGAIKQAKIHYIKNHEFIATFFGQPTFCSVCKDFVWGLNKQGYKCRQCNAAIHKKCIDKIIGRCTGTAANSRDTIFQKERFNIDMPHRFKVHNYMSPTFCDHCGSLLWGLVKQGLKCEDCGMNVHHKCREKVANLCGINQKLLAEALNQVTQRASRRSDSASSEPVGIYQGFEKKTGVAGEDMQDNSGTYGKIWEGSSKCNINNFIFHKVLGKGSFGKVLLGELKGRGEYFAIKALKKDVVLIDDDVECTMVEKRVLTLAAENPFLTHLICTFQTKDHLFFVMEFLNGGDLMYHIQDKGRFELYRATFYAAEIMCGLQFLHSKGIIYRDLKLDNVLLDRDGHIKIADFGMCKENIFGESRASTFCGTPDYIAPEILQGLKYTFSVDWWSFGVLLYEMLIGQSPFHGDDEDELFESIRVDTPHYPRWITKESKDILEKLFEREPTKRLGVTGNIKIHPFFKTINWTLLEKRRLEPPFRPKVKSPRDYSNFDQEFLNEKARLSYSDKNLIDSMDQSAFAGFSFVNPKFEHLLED
Series [11] concerns the target Tyrosine-protein kinase SYK (Homo sapiens) (UniProt P43405). Put plainly: Inhibition of recombinant human full length SYK at 1 uM using poly(Glu, Tyr) 4:1 as substrate incubated for 40 mins in presence of [gamma-33P]-ATP by scintillation counting method relative to control.
A further series relates to T47D. In words: Induction of apoptosis in human T47D cells assessed as decrease in Bcl2 expression at 20 to 40 nM incubated for 48 hrs by Western blot analysis. It counts as functional, cell-based. A digest of the protocol:
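Cancer cells were exposed to graded concentrations for 48 h, washed three times in PBS and lysed in RIPA buffer. Immunoblots were probed with anti-Rb, anti-phospho-Rb, anti-Ki67 and anti-Bcl-2, each at 1:1000. β-actin served as loading control.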
On the technique in general: In western blotting, separated proteins are transferred to a membrane and probed.

In series [12] the target is [Pyruvate dehydrogenase (acetyl-transferring)] kinase isozyme 4, mitochondrial (Homo sapiens) (UniProt Q16654). Put plainly: Inhibition of recombinant human full length PDHK4 at 1 uM using KKKYHGHSMSDPGVSYRT as substrate incubated for 40 mins in presence of [gamma-33P]-ATP by scintillation counting method relative to control. The procedure, abridged: as §2
The target in series [13] is Phosphatidylinositol 4,5-bisphosphate 3-kinase catalytic subunit gamma isoform (Homo sapiens) (UniProt P48736). Put plainly: Inhibition of recombinant human full length PI3K p120gamma at 1 uM using phosphatidylinositol-4, 5-bisphosphate as substrate incubated for 40 mins in presence of [gamma-33P]-ATP by scintillation counting method relative to control.
The target of series [14] is G protein-coupled receptor kinase 3 (Homo sapiens) (UniProt P35626). Put plainly: Inhibition of recombinant human full length GRK3 at 1 uM using casein as substrate incubated for 40 mins in presence of [gamma-33P]-ATP by scintillation counting method relative to control.
G protein-coupled receptor kinase 3 (Homo sapiens), sequence (P35626 whole entry): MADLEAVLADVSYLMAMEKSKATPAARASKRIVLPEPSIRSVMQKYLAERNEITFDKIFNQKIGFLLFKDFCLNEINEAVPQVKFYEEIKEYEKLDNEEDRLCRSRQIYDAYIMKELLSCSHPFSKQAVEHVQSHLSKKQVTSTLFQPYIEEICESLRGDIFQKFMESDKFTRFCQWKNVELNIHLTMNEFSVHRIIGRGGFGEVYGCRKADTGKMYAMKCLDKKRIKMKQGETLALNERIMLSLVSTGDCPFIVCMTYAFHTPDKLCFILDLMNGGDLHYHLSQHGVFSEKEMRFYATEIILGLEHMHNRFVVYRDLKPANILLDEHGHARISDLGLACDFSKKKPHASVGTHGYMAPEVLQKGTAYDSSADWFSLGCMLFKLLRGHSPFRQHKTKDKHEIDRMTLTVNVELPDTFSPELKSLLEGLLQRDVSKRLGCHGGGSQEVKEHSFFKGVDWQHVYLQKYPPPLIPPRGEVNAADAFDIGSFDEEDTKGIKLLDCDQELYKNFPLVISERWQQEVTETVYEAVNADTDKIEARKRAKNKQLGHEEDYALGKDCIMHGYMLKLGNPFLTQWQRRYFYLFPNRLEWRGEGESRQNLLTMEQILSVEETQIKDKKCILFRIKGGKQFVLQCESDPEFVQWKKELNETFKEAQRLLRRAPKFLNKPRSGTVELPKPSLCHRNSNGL
Series [15] concerns the target Serine/threonine-protein kinase DCLK2 (Homo sapiens) (UniProt Q8N568). Put plainly: Inhibition of recombinant human DCAMKL2 (376 to end residues) at 1 uM using KKLNRTLSFAEPG as substrate incubated for 40 mins in presence of [gamma-33P]-ATP by scintillation counting method relative to control. A digest of the protocol:
as §2

Series [16] relates to Epidermal growth factor receptor (Homo sapiens), P00533 [L861Q]. In words: Inhibition of recombinant human EGFR L861Q mutant (696 to end residues) at 1 uM using poly(Glu, Tyr) 4:1 as substrate incubated for 40 mins in presence of [gamma-33P]-ATP by scintillation counting method relative to control.
Epidermal growth factor receptor (Homo sapiens), P00533 [L861Q], sequence (P00533 whole entry L861Q): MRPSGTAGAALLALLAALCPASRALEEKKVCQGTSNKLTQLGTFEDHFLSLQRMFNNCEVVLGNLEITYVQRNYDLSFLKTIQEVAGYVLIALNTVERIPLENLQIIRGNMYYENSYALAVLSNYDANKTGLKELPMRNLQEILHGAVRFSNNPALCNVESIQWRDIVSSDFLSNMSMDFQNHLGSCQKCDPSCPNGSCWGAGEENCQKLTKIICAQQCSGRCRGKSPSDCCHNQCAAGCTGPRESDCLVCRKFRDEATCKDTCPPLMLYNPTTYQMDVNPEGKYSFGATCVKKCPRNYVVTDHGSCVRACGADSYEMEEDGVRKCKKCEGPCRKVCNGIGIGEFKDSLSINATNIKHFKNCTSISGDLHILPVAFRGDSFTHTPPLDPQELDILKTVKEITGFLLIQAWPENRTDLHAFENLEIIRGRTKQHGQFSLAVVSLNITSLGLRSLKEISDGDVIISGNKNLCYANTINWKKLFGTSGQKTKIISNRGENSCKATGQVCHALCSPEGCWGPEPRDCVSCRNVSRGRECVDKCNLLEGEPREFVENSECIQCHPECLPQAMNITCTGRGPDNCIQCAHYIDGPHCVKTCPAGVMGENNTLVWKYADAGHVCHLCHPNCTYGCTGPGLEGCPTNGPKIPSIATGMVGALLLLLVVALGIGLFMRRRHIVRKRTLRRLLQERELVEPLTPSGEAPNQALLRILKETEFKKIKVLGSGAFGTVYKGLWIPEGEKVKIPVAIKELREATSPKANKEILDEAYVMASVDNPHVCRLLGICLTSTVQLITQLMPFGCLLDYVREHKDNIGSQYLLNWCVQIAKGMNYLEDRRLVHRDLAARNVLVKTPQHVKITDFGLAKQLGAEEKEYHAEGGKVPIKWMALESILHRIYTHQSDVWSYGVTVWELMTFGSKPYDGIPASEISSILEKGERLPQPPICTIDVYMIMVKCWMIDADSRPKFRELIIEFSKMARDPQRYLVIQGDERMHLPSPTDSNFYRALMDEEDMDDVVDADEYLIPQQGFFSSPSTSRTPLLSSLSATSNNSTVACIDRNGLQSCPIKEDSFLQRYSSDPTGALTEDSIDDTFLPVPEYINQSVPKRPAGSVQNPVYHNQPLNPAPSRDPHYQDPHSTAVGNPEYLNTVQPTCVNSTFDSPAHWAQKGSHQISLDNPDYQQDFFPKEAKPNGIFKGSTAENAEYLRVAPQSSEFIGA
Another series has as its system MDA-MB-231. Put plainly: Induction of apoptosis in human MDA-MB-231 cells assessed as decrease in Rb phosphorylation incubated for 48 hrs by Western blot analysis. It counts as functional, cell-based. A digest of the protocol: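 Cells were treated for 48 h, washed three times with PBS, and lysed in RIPA buffer. Immunoblots used anti-Rb, anti-phospho-Rb, anti-Ki67 and anti-Bcl-2 (each 1:1000), with β-actin as loading control.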

Series [17] deals with RAC-alpha serine/threonine-protein kinase (Homo sapiens) (UniProt P31749). Put plainly: Inhibition of recombinant human PKBalpha at 1 uM using as CKRREILSRRPSYRK substrate incubated for 60 mins in presence of [gamma-33P]-ATP by scintillation counting method relative to control.
RAC-alpha serine/threonine-protein kinase (Homo sapiens), sequence (P31749 whole entry): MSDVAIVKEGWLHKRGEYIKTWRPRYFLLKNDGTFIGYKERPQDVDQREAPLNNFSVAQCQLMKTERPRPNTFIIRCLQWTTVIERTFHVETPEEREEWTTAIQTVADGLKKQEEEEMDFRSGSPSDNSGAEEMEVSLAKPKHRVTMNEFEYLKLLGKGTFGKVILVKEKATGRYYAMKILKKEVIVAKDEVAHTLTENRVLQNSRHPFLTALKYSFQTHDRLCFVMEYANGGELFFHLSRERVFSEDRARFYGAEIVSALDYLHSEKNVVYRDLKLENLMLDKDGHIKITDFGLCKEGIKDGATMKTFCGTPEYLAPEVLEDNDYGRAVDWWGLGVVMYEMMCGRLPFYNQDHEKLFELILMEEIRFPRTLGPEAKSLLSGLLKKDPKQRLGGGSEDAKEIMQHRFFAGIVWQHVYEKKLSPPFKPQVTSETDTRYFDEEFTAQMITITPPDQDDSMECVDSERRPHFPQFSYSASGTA
A further series deals with HeLa. In words: Inhibition of colony formation in human HeLa cells at 80 nM incubated for 5 days by crystal violet staining based light microscopy. It counts as functional, cell-based. A digest of the protocol: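 4 × 10^3 cells per well were cultured with graded concentrations for 5 days. Cells were then fixed with 20% methanol, stained with 0.5% crystal violet and photographed by light microscopy.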

A further series relates to SiHa. In words: Antitumor activity against human SiHa cells xenografted in NOD/SCID BALB/c mouse assessed as reduction in Ki67 expression at 40 mg/kg, po measured after 21 days by hematoxylin and eosin staining based immunohistochemistry. Format: functional, organism-based. A digest of the protocol:
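Female NOD/SCID Balb/c mice, 6–8 weeks old, received 2×10^6 SiHa cells subcutaneously in the right flank. Once tumors reached 100 mm³, mice were randomized, 5 per group, and gavaged once daily for 21 days. Formalin-fixed, paraffin-embedded tumor sections were stained with Ki67 or CD31 antibody (1:100, 4 °C overnight), then biotin secondary and ABC-peroxidase/DAB, with hematoxylin counterstain.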
Background: Xenograft models place foreign cells or tissue in a host animal.

Molecules are shown by their SMILES. Activity calls are given as the source filed them. The calls are words filed in the database; no cut-off is given here.

Death-associated protein kinase 1 (Homo sapiens), sequence (P53355 whole entry, looked up, the tested form may be a part): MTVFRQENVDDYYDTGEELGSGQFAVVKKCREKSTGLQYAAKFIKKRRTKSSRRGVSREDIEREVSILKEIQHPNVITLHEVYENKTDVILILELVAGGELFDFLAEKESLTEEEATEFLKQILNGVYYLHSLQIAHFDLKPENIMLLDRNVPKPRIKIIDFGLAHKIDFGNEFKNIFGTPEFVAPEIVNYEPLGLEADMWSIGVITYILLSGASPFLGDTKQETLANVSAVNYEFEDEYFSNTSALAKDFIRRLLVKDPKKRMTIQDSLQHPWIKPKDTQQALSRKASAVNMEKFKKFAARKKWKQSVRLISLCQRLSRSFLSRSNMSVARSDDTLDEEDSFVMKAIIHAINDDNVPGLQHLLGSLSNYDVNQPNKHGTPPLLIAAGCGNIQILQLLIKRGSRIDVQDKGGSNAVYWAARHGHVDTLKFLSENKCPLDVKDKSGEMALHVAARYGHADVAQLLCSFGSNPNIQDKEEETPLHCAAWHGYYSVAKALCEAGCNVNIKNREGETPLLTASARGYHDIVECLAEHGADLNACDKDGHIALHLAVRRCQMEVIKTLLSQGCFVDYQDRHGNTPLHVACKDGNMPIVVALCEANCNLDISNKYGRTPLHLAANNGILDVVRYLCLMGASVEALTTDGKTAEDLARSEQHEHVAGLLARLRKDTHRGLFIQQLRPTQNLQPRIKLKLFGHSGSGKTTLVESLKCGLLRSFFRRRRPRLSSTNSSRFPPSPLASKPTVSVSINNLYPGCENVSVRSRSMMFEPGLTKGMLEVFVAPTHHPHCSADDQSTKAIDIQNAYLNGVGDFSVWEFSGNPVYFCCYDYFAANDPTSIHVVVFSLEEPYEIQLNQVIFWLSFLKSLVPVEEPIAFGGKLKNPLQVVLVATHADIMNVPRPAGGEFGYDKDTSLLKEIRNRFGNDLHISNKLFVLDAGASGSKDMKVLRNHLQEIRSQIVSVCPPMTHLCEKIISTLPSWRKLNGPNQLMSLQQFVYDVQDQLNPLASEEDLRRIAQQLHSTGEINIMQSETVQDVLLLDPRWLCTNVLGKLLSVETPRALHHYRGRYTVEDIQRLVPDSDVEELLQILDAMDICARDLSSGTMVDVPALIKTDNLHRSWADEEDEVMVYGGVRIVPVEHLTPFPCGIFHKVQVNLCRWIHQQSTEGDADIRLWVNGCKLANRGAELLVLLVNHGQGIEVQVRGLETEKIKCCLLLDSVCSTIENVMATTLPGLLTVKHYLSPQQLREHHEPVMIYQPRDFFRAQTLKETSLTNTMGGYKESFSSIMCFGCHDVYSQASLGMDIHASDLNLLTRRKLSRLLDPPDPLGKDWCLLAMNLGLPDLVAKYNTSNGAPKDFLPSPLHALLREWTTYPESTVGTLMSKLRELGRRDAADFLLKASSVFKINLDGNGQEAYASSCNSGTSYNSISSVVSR

What is called logD is the decadic logarithm of the distribution of all forms, ionised or not, between an organic phase and buffer at a given pH. Read a low logD as a more hydrophilic compound. For orientation: inhibition means the relative decrease from the control value, in per cent. Consider `Cc1ccc(NC(=O)C2(C(=O)Nc3ccc(Nc4ncc(F)c(-c5cc(F)c6nc(C)n(C(C)C)c6c5)n4)cc3)CC2)cc1`, for which the logD in series [1] is 2.51. Further, the inhibition entry in the series with HUVEC [2] was “Tde”; in series [3], 0%; in series [4] it was 0%; in series [5], 6%; in series [6], 5%; in series [7], 64%. In addition, the inhibition entry in the series with HUVEC [8] is “Dose-dependent effect”; in [9] it was -2%; in [10] it was 29%; in series [11], 49%; in series [12], 0%; in series [13], 14%. Further, the inhibition turned out to be 10% in series [14], 0% in series [15], 34% in series [16] and 36% in series [17]. For the same compound, the outcome with T47D was Active. The Activity entry with MDA-MB-231 was “Dose-dependent effect”.

Take `COc1cc2nccc(Oc3ccc(NC(=O)C4(C(=O)Nc5ccc(F)cc5)CC4)cc3)c2cc1OC` [CABOZANTINIB]: the inhibition result with HeLa and with SiHa was “Active” throughout.
